Experimental data taken from ChEMBL document CHEMBL2057126, “Discovery of new inhibitors of Cdc25B dual specificity phosphatases by structure-based virtual screening” (J Med Chem, 2012).
Activity calls are given as the source filed them. The rule behind the calls is not given here.

Tests used:
[1] = target: M-phase inducer phosphatase 2 (Homo sapiens) (UniProt P30305); assay: (§1) Inhibition of recombinant phosphatase activity of Cdc25B catalytic domain expressed in Escherichia coli BL21(DE3) using OMFP as substrate at 100 uM after 15 mins by fluorimetric assay
[2] = target: M-phase inducer phosphatase 3 (Homo sapiens) (UniProt P30307); assay: (§2) Inhibition of recombinant phosphatase activity of Cdc25C catalytic domain expressed in Escherichia coli BL21(DE3) using OMFP as substrate at 100 uM after 15 mins by fluorimetric assay
[3] = target: M-phase inducer phosphatase 1 (Homo sapiens) (UniProt P30304); assay: (§3) Inhibition of recombinant phosphatase activity of Cdc25A catalytic domain expressed in Escherichia coli BL21(DE3) using OMFP as substrate at 100 uM after 15 mins by fluorimetric assay
MCF7 [4] = assay: Growth inhibition against human MCF7 cells expressing Cdc25A-C assessed as cell viability at 400 uM after 72 hrs by MTS assay; format: functional, cell-based
How it was run: (§4)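 MCF-7 breast, PC-3 prostate and K562 leukaemia cells treated 72 h with inhibitor or DMSO vehicle control, then cell viability measured. Values are mean ± SD of three experiments; significance by Student's t test, p ≤ 0.05.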

MCF7 [5] = assay: Cell cycle arrest in human MCF7 cells assessed as accumulation at G1 phase at 400 uM after 48 hrs by propidium iodide staining-based flow cytometry (reference value: 64.5 +/- 0.02%); format: functional
MCF7 [6] = assay: Cell cycle arrest in human MCF7 cells assessed as accumulation at S phase at 400 uM after 48 hrs by propidium iodide staining-based flow cytometry (reference value: 14.5 +/- 0.01%); format: functional
PC-3 [7] = assay: Growth inhibition against human PC3 cells expressing Cdc25A-C assessed as cell viability at 400 uM after 72 hrs by MTS assay; format: functional, cell-based; how it was run: as §4
[8] = target: T1, M-phase inducer phosphatase 2 (Homo sapiens, UniProt P30305); assay: Competitive inhibition of recombinant phosphatase activity of Cdc25B catalytic domain expressed in Escherichia coli BL21(DE3) using OMFP as substrate by Lineweaver-Burk plot analysis
T1 sequence (P30305 whole entry): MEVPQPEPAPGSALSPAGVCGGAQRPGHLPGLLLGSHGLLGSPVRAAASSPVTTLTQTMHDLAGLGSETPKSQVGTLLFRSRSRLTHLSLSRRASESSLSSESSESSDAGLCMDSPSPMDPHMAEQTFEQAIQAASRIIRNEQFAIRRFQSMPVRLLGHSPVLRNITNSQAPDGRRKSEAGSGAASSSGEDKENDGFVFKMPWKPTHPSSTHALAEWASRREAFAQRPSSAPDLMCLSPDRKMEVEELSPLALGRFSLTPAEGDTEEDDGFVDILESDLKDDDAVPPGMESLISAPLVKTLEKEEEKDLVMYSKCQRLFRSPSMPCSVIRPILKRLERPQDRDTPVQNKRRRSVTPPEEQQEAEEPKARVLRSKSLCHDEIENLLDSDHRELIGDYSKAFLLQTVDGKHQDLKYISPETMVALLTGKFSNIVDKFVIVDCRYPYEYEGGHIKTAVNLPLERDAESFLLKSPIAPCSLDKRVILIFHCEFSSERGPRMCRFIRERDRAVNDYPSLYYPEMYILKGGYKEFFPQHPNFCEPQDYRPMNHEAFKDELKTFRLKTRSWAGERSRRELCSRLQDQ

[9] = target: T2, M-phase inducer phosphatase 2 (Homo sapiens) (UniProt P30305); assay: Inhibition of Cdc25B in human K562 cells assessed as increase in Cdk1 phosphorylation at 400 uM after 24 hrs by Western blot analysis; format: cell-based
T2 sequence (whole entry): T1 sequence (P30305 whole entry)
How it was run: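 K562 cells treated 24 h with inhibitor or DMSO vehicle, lysed, and Western blotted with anti-phospho-Cdk1 (Y15) antibody; total Cdk1 detected as loading control.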

[10] = target: T1, M-phase inducer phosphatase 2; assay: (§5) Inhibition of recombinant phosphatase activity of Cdc25B catalytic domain expressed in Escherichia coli BL21(DE3) using OMFP as substrate by spectrofluorimetric analysis
[11] = target: T2, M-phase inducer phosphatase 2 (Homo sapiens); assay: as §5
[12] = target: T2, M-phase inducer phosphatase 2 (Homo sapiens); assay: as §1; remark: listed apart in the source
MCF7 [13] = assay: Cell cycle arrest in human MCF7 cells assessed as accumulation at G1 phase at 400 uM after 24 hrs by propidium iodide staining-based flow cytometry (reference value: 81.3 +/- 0.01%); format: functional
MCF7 [14] = assay: Cell cycle arrest in human MCF7 cells assessed as accumulation at G2/M phase at 400 uM after 48 hrs by propidium iodide staining-based flow cytometry (reference value: 21 +/- 0.04%); format: functional
[15] = target: T3, M-phase inducer phosphatase 3 (Homo sapiens) (UniProt P30307); assay: as §2; remark: listed apart in the source
T3 sequence (whole entry): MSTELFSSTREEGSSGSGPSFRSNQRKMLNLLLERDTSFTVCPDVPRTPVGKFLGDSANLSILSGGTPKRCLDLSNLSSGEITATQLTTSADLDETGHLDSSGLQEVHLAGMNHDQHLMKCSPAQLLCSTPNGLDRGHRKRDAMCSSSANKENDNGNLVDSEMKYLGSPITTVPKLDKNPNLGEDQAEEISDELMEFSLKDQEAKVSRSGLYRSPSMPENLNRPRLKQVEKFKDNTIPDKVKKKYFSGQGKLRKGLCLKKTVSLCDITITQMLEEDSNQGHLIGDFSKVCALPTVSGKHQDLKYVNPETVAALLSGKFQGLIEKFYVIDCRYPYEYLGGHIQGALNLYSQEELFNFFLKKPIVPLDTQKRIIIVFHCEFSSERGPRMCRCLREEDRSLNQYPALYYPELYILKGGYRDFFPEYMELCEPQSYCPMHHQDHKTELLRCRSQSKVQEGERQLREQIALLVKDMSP

[16] = target: T4, M-phase inducer phosphatase 1 (Homo sapiens) (UniProt P30304); assay: as §3; remark: listed apart in the source
T4 sequence (whole entry): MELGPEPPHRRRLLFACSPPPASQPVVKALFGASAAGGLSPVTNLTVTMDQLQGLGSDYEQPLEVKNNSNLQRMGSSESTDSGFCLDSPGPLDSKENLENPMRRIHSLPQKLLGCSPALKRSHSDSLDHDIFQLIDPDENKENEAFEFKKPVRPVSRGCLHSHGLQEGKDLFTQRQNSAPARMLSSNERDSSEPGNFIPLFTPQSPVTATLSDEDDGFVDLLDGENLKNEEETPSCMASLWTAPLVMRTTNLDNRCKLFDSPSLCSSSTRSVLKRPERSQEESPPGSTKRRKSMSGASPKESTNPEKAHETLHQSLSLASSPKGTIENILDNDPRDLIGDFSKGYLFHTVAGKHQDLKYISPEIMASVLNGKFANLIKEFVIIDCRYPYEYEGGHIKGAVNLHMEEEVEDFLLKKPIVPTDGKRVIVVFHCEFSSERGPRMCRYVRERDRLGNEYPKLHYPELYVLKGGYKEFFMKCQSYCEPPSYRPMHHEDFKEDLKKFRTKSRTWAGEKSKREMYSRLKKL

K562 [17] = assay: Growth inhibition against human K562 cells expressing Cdc25A-C assessed as cell viability at 400 uM after 72 hrs by MTS assay; format: functional, cell-based; how it was run: as §4
[18] = target: T5, M-phase inducer phosphatase 1 (Homo sapiens, UniProt P30304); assay: Inhibition of recombinant phosphatase activity of Cdc25A catalytic domain expressed in Escherichia coli BL21(DE3) using OMFP as substrate by Lineweaver-Burk plot analysis
T5 sequence (P30304 whole entry): T4 sequence (whole entry)
How it was run: (§6)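 Purified recombinant Cdc25A catalytic domain; phosphatase activity measured as OMFP hydrolysis versus inhibitor concentration to derive IC50, with Ki calculated from kinetic measurements. Results are averages ± SD of three determinations.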

[19] = target: T5, M-phase inducer phosphatase 1; assay: Inhibition of recombinant phosphatase activity of Cdc25A catalytic domain expressed in Escherichia coli BL21(DE3) using OMFP as substrate by spectrofluorimetric analysis; how it was run: as §6
MCF7 [20] = assay: Cell cycle arrest in human MCF7 cells assessed as accumulation at G2/M phase at 400 uM after 24 hrs by propidium iodide staining-based flow cytometry (reference value: 9.4 +/- 0.04%); format: functional
MCF7 [21] = assay: Cell cycle arrest in human MCF7 cells assessed as accumulation at S phase at 400 uM after 24 hrs by propidium iodide staining-based flow cytometry (reference value: 9.35%); format: functional
[22] = target: T2, M-phase inducer phosphatase 2 (Homo sapiens); assay: Reversible inhibition of recombinant phosphatase activity of Cdc25B catalytic domain expressed in Escherichia coli BL21(DE3) assessed as residual activity of enzyme measured after 10 fold dilution at 100 uM preincubated for 20 mins
MCF7 [23] = assay: Cell cycle arrest in human MCF7 cells assessed as accumulation at S phase at 20 uM after 48 hrs by propidium iodide staining-based flow cytometry (reference value: 14.5 +/- 0.01%); format: functional
MCF7 [24] = assay: Cell cycle arrest in human MCF7 cells assessed as accumulation at G2/M phase at 20 uM after 48 hrs by propidium iodide staining-based flow cytometry (reference value: 21 +/- 0.04%); format: functional
MCF7 [25] = assay: Growth inhibition against human MCF7 cells expressing Cdc25A-C assessed as cell viability at 20 uM after 72 hrs by MTS assay; format: functional, cell-based; how it was run: as §4
K562 [26] = assay: Growth inhibition against human K562 cells expressing Cdc25A-C assessed as cell viability at 20 uM after 72 hrs by MTS assay; format: functional, cell-based; how it was run: as §4
K562 [27] = assay: Increase of ROS level in human K562 cells expressing Cdc25A-C using H2DCFDA at 20 uM after 30 mins by flow cytometry in presence of DTT; format: functional, cell-based
[28] = target: T2, M-phase inducer phosphatase 2 (Homo sapiens); conditions: 400 uM
MCF7 [29] = assay: Cell cycle arrest in human MCF7 cells assessed as accumulation at G1 phase at 20 uM after 48 hrs by propidium iodide staining-based flow cytometry (reference value: 64.5 +/- 0.02%); format: functional
MCF7 [30] = assay: Cell cycle arrest in human MCF7 cells assessed as accumulation at G2/M phase at 20 uM after 24 hrs by propidium iodide staining-based flow cytometry (reference value: 9.4 +/- 0.04%); format: functional
[31] = target: T2, M-phase inducer phosphatase 2 (Homo sapiens); assay: Reversible inhibition of recombinant phosphatase activity of Cdc25B catalytic domain expressed in Escherichia coli BL21(DE3) assessed as residual activity of enzyme measured after 10 fold dilution at 100 uM preincubated for 20 mins
How it was run: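 Cdc25B (0.5 μg) preincubated 20 min at room temperature with 100 μM inhibitor or DMSO vehicle, then diluted 10-fold. Residual phosphatase activity was read after adding OMFP substrate and expressed as percent of the untreated control. Mean ± SD of three determinations.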

PC-3 [32] = assay: Increase of ROS level in human PC3 cells expressing Cdc25A-C using H2DCFDA at 20 uM after 30 mins by flow cytometry in presence of DTT; format: functional, cell-based
MCF7 [33] = assay: Cell cycle arrest in human MCF7 cells assessed as accumulation at S phase at 20 uM after 24 hrs by propidium iodide staining-based flow cytometry (reference value: 9.35%); format: functional
[34] = target: T2, M-phase inducer phosphatase 2 (Homo sapiens); conditions: K562, 20 uM
PC-3 [35] = assay: Increase of ROS level in human PC3 cells expressing Cdc25A-C using H2DCFDA at 20 uM after 30 mins by flow cytometry; format: functional, cell-based
PC-3 [36] = assay: Growth inhibition against human PC3 cells expressing Cdc25A-C assessed as cell viability at 20 uM after 72 hrs by MTS assay; format: functional, cell-based; how it was run: as §4
K562 [37] = assay: Increase of ROS level in human K562 cells expressing Cdc25A-C using H2DCFDA at 20 uM after 30 mins by flow cytometry; format: functional, cell-based
MCF7 [38] = assay: Cell cycle arrest in human MCF7 cells assessed as accumulation at G1 phase at 20 uM after 24 hrs by propidium iodide staining-based flow cytometry (reference value: 81.3 +/- 0.01%); format: functional

| Compound | growth inhibition (GI) (MCF7 [4]) | Activity (MCF7 [5]) [%] | Activity (MCF7 [6]) [%] | growth inhibition (GI) (PC-3 [7]) | inhibition [9] | inhibition [11] | inhibition [12] [%] | Activity (MCF7 [13]) [%] | Activity (MCF7 [14]) [%] | inhibition [15] [%] | inhibition [16] [%] | growth inhibition (GI) (K562 [17]) | Activity (MCF7 [20]) [%] | Activity (MCF7 [21]) [%] | further results |
| --- | --- | --- | --- | --- | --- | --- | --- | --- | --- | --- | --- | --- | --- | --- | --- |
| VANADATE |  |  |  |  |  |  |  |  |  |  |  |  |  |  | inhibition [1]: 91%; inhibition [2]: 90%; inhibition [3]: 77% |
| O=S(=O)(O)c1ccc(-c2nnc(-c3ccccn3)nc2-c2ccc(S(=O)(=O)O)o2)o1 | Active | 95.4 | 1.8 | Active | Active | Dose-dependent effect | 53 | 78.7 | 2.9 | 35 | 41 | Active | 10 | 11.3 | Ki [8]: 159 µM; IC50 [10]: 173 µM; Ki [18]: 139 µM; IC50 [19]: 110 µM |
| COc1ccc(Cc2ccc3nc(O)cc(C)c3c2)cc1S(=O)(=O)O | Active | 93.5 | 3.2 | Active | Active | Dose-dependent effect | 41 | 91.1 | 3.3 | 55 | 46 | Active | 5.6 | 3.3 | inhibition [22]: Active |
| O=C(O)CCc1c2ccc(=O)c(O)c-2oc2c(O)c(O)ccc12 |  |  |  |  |  | Dose-dependent effect | 99 |  |  | 99 | 100 |  |  |  | Activity (MCF7 [23]): 2.6%; Activity (MCF7 [24]): 4.6%; growth inhibition (GI) (MCF7 [25]): Active; growth inhibition (GI) (K562 [26]): Active; Activity (K562 [27]): inactive; inhibition [28]: Active; Activity (MCF7 [29]): 92.8%; Activity (MCF7 [30]): 18.1%; inhibition [31]: Active; Activity (PC-3 [32]): inactive; Activity (MCF7 [33]): 13.1%; inhibition [34]: Active; Activity (PC-3 [35]): Active; growth inhibition (GI) (PC-3 [36]): Active; Activity (K562 [37]): Active; Activity (MCF7 [38]): 68.8% |
